The text below walks through data of ChEMBL document CHEMBL1255195, “Synthesis and biological activity of pyrido[3',2':4,5]thieno[3,2-d]pyrimidines as phosphodiesterase type 4 inhibitors” (J Med Chem, 2010).

For data set [1], the target named is 3',5'-cyclic-AMP phosphodiesterase 4B (Homo sapiens, UniProt Q07343). The experiment in a line: Inhibition of PDE4B1 expressed in yeast. A digest of the protocol: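 Human recombinant PDE4A4, PDE4B1 or PDE4D3 made in galactose-induced […]; dialysed extracts (~4 μg protein) used. Hydrolysis of 15 nM [3H]-cAMP in 50 mM Tris pH 7.5, 8.3 mM MgCl2, 1.7 mM EGTA, final DMSO 5%, 60 min at room temperature. Reaction stopped with SPA beads, then scintillation counted. Compounds tested 10 μM to 10 pM in duplicate; IC50 calculated.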
Sequence of 3',5'-cyclic-AMP phosphodiesterase 4B (Q07343 whole entry): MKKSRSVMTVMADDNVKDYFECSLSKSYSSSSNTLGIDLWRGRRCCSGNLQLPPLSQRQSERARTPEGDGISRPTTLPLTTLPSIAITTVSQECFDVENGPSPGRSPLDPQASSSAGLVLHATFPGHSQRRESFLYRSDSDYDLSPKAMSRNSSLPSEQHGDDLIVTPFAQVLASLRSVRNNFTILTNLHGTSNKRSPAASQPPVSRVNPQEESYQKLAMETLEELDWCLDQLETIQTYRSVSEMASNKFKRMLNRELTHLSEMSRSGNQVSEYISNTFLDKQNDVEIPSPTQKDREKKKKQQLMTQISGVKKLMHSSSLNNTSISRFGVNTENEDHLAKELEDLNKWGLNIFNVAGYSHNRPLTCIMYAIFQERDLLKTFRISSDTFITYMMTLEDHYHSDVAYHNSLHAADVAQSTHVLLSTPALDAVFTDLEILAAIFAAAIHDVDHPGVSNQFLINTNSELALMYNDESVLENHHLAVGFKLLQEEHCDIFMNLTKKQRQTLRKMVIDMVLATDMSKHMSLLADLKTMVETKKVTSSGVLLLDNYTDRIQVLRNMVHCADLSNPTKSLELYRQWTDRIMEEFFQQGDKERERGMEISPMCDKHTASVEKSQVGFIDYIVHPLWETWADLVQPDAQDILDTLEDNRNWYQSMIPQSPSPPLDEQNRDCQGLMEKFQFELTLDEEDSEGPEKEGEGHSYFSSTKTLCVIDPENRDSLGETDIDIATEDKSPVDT

The next data set has as its system Blood. Briefly: Antiinflammatory activity against LPS-induced TNFalpha production in human whole blood by ELISA. The data set is classed as functional, tissue-based. A digest of the protocol: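 Human whole blood preincubated at 37 °C for 10 min with LPS at final 1 μg/mL; inhibitors in 100% DMSO added at increasing concentrations, blood (LPS-free for controls) incubated 24 h at 37 °C under agitation. Reaction stopped on ice with PBS and centrifugation; serum TNFα measured by sandwich ELISA, TMB substrate, 450 nm. Experiments run 2-3 times, duplicates averaged, given as pg/mL.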
(In general: An ELISA detects its analyte on a solid surface through an enzyme-linked reagent.)

Data set [2] addresses 3',5'-cyclic-AMP phosphodiesterase 4A (Homo sapiens, UniProt P27815). The experiment in a line: Inhibition of PDE4A4 expressed in yeast.
For data set [3], the target named is 3',5'-cyclic-AMP phosphodiesterase 4D (Homo sapiens, UniProt Q08499). The experiment in a line: Inhibition of PDE4D3 expressed in yeast.
Sequence of 3',5'-cyclic-AMP phosphodiesterase 4D (Q08499 whole entry): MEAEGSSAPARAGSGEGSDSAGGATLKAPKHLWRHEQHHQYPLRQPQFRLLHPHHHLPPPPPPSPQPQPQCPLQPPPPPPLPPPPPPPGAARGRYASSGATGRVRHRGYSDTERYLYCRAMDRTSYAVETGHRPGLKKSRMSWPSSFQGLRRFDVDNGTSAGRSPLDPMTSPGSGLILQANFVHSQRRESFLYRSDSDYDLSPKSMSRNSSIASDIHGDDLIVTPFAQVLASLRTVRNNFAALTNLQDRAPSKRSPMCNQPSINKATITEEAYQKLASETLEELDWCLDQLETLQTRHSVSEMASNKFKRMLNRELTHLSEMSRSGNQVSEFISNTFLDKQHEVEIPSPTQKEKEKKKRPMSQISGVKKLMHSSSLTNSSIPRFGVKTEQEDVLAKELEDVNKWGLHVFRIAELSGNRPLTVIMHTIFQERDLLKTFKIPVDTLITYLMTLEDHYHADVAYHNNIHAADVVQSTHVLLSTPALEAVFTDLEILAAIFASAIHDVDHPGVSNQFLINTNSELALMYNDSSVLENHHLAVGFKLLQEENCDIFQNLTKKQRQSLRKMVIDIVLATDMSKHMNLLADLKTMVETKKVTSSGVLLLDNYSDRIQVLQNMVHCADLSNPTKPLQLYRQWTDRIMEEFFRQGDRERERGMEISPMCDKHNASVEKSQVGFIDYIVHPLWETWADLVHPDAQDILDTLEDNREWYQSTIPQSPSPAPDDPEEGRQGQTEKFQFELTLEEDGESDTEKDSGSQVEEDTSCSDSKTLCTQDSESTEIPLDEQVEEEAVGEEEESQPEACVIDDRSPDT
Data set [4] in a line: Apparent permeability from apical to basolateral side of human Caco-2 cells. In kind it is ADME, cell-based. In short, it runs like this:
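Caco-2 cells seeded at 500 000 cells/well on collagen-coated PET membranes (1 μm pores), differentiated and used six days post-seeding. Compound applied in HBSS with 10 mM Hepes and 25 mM glucose, pH 7.4, at most 1% DMSO, on the apical side. Samples taken after 3 h and analysed by HPLC-UV. [3H]mannitol 115 nM served as integrity control.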

pIC50: −log10 of the molar value.

Sequence of 3',5'-cyclic-AMP phosphodiesterase 4A (P27815 whole entry): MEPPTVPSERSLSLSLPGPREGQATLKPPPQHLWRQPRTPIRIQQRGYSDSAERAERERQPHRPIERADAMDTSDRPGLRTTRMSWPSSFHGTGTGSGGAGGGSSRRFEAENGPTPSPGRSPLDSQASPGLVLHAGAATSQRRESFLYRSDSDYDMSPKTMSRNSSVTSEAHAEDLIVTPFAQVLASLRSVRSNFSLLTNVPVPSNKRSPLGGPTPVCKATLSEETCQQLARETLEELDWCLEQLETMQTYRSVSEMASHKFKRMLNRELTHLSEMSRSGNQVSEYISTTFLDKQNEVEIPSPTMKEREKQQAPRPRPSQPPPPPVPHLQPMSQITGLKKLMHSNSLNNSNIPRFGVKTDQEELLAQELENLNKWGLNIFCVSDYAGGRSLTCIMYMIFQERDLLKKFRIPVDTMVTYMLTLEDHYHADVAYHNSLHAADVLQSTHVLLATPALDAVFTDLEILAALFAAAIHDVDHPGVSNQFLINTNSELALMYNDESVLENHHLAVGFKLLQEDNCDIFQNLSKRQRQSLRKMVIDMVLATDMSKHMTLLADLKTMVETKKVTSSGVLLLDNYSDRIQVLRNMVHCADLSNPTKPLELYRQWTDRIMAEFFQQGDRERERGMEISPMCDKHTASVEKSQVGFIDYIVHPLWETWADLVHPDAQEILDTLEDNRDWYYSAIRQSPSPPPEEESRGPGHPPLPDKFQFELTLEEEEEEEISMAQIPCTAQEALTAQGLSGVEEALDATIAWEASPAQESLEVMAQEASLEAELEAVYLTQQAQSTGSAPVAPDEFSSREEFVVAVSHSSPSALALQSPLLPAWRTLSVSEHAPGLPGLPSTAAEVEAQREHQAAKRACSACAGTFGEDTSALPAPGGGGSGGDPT

For the compound `CC1(C)CCc2c(N3CCOCC3)nc3sc4c(NCCCN5CCCC5=O)ncnc4c3c2C1`, the pIC50 was 7.68 in data set [1], 5.67 in the data set with Blood, 7.74 in data set [2] and 7.21 in data set [3].
In turn, `CC1(C)Cc2c(c(N3CCOCC3)nc3sc4c(NCCN5CCCCC5)ncnc4c23)CO1` had a pIC50 in data set [1] of 6.55.
On to `CCC1(C)Cc2c(c(N3CCOCC3)nc3sc4c(NCCN5CCOCC5)ncnc4c23)CO1` (stereo not given), for which the pIC50 in data set [1] was 7.05; with Blood, 5.69.
As for `CC1(C)Cc2c(c(N3CCOCC3)nc3sc4c(N(CCN5CCOCC5)Cc5cccnc5)ncnc4c23)CO1`, the pIC50 in data set [1] is 8.35; in the data set on Blood it was 6.40; in data set [2], 8.30; in data set [3], 7.72.
For `CC1(C)Cc2c(c(N3CCOCC3)nc3sc4c(N(CCO)CCN5CCOCC5)ncnc4c23)CO1`, in that order: 7.89, 6.27, 7.64 and 7.41.
For `CC1(C)CCc2c(N3CCOCC3)nc3sc4c(NCc5ccncc5)ncnc4c3c2C1`, in that order: 7.96, 5.69, 7.72 and 7.89.
As to `c1nc(NCCN2CCOCC2)c2sc3nc(N4CCOCC4)c4c(c3c2n1)CCOC4`, the negative-log IC50 (pIC50) in data set [1] is 5.75.
Regarding `CC1(C)CCc2c(-c3ccoc3)nc3sc4c(NCCN5CCOCC5)ncnc4c3c2C1`, the pIC50 in data set [1] is 8.54; in the data set on Blood it was 5.91; in data set [2], 8.05; in data set [3], 8.51.
For `CC1(C)CCc2c(N3CCOCC3)nc3sc4c(NCCN5CCOCC5)ncnc4c3c2C1`, in that order: 8.54, 5.86, 7.13 and 8.34.
For `CNc1nc2sc3c(NCCN4CCOCC4)ncnc3c2c2c1CCC(C)(C)C2`, the negative-log IC50 (pIC50) in data set [1] was 8.00; in the data set on Blood, 6.63; in data set [2] it was 7.74; in data set [3], 8.38. In addition, in data set [4], the Papp A→B was determined as 13.7 ×10⁻⁶ cm/s.
Consider `CC1(C)Cc2c(c(N3CCOCC3)nc3sc4c(NCCN5CCOCC5)ncnc4c23)CO1`, for which the pIC50 was 7.59 in data set [1], 6.63 in the data set on Blood, 7.20 in data set [2] and 6.22 in data set [3].
The compound `CC1(C)CCc2c(N3CCOCC3)nc3sc4c(NCCN5CCOCC5)ncnc4c3c21` showed a pIC50 in data set [1] of 6.56.
For `CC1(C)CCc2c(N3CCOCC3)nc3sc4c(NCc5cccnc5)ncnc4c3c2C1`, the pIC50 in data set [1] was 8.44; in the data set with Blood, 6.42; in data set [2], 8.35; in data set [3] it was 7.49.
With `CN1CCN(c2nc3sc4c(NCCN5CCOCC5)ncnc4c3c3c2COC(C)(C)C3)CC1`, the pIC50 in data set [1] is 5.92.
As to `CC1(C)Cc2c(N3CCOCC3)nc3sc4c(NCCN5CCOCC5)ncnc4c3c2C1`, in data set [1], the pIC50 is 6.48.
Compound `COc1ccc(C2CNC(=O)C2)cc1OC1CCCC1` (stereo not given) [ROLIPRAM] showed a pIC50 in the data set on Blood of 5.83.
As to `CC1(C)CCc2c(-c3ccco3)nc3sc4c(NCCN5CCOCC5)ncnc4c3c2C1`, the pIC50 in data set [1] was 8.42; with Blood, 5.96; in data set [2] it was 8.27; in data set [3] it was 8.10.
For `CC1(C)Cc2c(c(N3CCOCC3)nc3sc4c(NCc5ccncc5)ncnc4c23)CO1`, in that order: 7.66, 5.99, 7.01 and 6.89.
Consider `CC1(C)CCc2c(N3CCCC3)nc3sc4c(NCCN5CCOCC5)ncnc4c3c2C1`, for which the pIC50 in data set [1] was 8.09; in the data set with Blood, 6.18; in data set [2], 7.37; in data set [3], 7.96.
Take `CC1(C)Cc2c(c(N3CCOCC3)nc3sc4c(NCCCN5CCCC5=O)ncnc4c23)CO1`: in data set [1], the pIC50 is 6.78.
For `CN(Cc1ccccc1)c1nc2sc3c(NCCN4CCOCC4)ncnc3c2c2c1CCC(C)(C)C2`, the pIC50 in data set [1] is 6.06.
For the compound `CC1(C)CCc2c(N3CCOCC3)nc3sc4c(N(CCO)CCN5CCOCC5)ncnc4c3c2C1`, the pIC50 was 8.55 in data set [1], 6.49 in the data set on Blood, 8.19 in data set [2] and 8.74 in data set [3].
For `COc1ccccc1CNc1ncnc2c1sc1nc(N3CCOCC3)c3c(c12)CC(C)(C)CC3`, in data set [1], the pIC50 is 6.67.
In the case of `CC(C)Cc1nc2sc3c(NCCN4CCOCC4)ncnc3c2c2c1CCC(C)(C)C2`, the pIC50 in data set [1] is 8.14; in the data set on Blood, 5.89; in data set [2], 8.17; in data set [3], 7.41. In addition, the Papp A→B in data set [4] was 0.4 ×10⁻⁶ cm/s.
Regarding `CNc1nc2sc3c(NCCN4CCOCC4)ncnc3c2c2c1COC(C)(C)C2`, in data set [1], the pIC50 was 7.29.
Turning to `COc1ccccc1CNc1ncnc2c1sc1nc(N3CCOCC3)c3c(c12)CC(C)(C)OC3`, the negative-log IC50 (pIC50) in data set [1] is 7.40; in the data set on Blood it was 5.92; in data set [2], 7.17; in data set [3] it was 6.92.
`CC1(C)Cc2c(c(N3CCOCC3)nc3sc4c(NCc5cccnc5)ncnc4c23)CO1`: the pIC50 in data set [1] was 8.24; in the data set on Blood, 6.19; in data set [2], 7.32; in data set [3], 7.28.
Turning to `CN(C)c1nc2sc3c(NCCN4CCOCC4)ncnc3c2c2c1COC(C)(C)C2`, the pIC50 in data set [1] was 7.35; in the data set on Blood, 6.58; in data set [2], 7.70; in data set [3], 7.60. Besides, in data set [4], the Papp A→B came to 21.9 ×10⁻⁶ cm/s.
As to `Cc1nc2sc3c(NCCN4CCOCC4)ncnc3c2c2c1CCC(C)(C)C2`, the pIC50 is 7.43 in data set [1], 6.04 in the data set on Blood, 7.01 in data set [2] and 7.47 in data set [3].
For `CN1Cc2c(N3CCOCC3)nc3sc4c(NCCN5CCOCC5)ncnc4c3c2CC1(C)C`, the negative logarithm of the IC50 (pIC50) in data set [1] was 5.43; in the data set with Blood, 5.49.
In data set [1], `CN1CCN(c2nc3sc4c(NCCN5CCOCC5)ncnc4c3c3c2CCC(C)(C)C3)CC1` gave a pIC50 of 7.02.

The term pIC50 denotes −log10 of the IC50, conventionally taken in molar units. A high value points to a low IC50. Usually Papp A→B stands for how fast a substance crosses the layer from the apical side.
